The sample as a whole holds a higher share of hits than the screen did.
T cruzi repl: inhibitors of intracellular T. cruzi growth, primary screen, luminescence, NIH3T3 host cells. T. cruzi beta-gal in NIH3T3, 90 h. inhibition, % (test concentration not listed). 300,000 tested, 1.4% active. AID 1885, 2009;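 active means mean inhibition across valid replicates above about 55%, limit read from the data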;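 further: signal also drops with host cell toxicity which is not excluded here; higher percent means less beta-gal luminescence so fewer parasites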
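assay system = mouse NIH/3T3 fibroblasts infected with β-gal-expressing T. cruzi Tulahuen C4 | input = 5,000 NIH/3T3 host cells per well | buffer or medium = DMEM plus 2% FBS | timing = 3 h host attachment, then at least 90 h co-culture | measured by = GalScreen luminescence, 60 min | evaluation = luminescence reflecting intracellular parasite burden, expressed as percent inhibition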
L major viab: Leishmania major promastigote growth inhibition, primary screen. AID 1063, 2008. 200,000 tested, 9% active. inhibition, % at 10 µM. Leishmania major promastigotes, resazurin fluorescence viability; in the data active means inhibition above about 50%;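 further: promastigotes grown with compound for 44 hours at 28 °C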
Hep lipid drop: inhibitors of hepatocyte lipid droplet formation, primary screen, imaging, high-throughput imaging, BODIPY stain; inhibition, % at 6.5 µM; 240,000 tested, 0.4% active; AID 1656, 2009; AML12 mouse hepatocytes, oleate lipid droplets;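 active means lipid droplet intensity inhibited by at least 50%, with more than 500 cells counted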
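System: AML12 hepatocytes (mouse). Probe or stimulus: oleic acid at 100 µM to induce lipid droplet formation. Times: overnight treatment with compound plus oleate. Detection: Image-based BODIPY and DAPI two-channel analysis. Evaluation: percent inhibition of filter-corrected integrated lipid droplet intensity per well.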
DTT redox prof: compounds producing H2O2 with reducing agent – biochemical, NIH compound library profiling, artefact control for MLSCN library redox annotation, primary screen | AID 878, 2007 | activation, % at 10 µM | 200,000 tested, 0.03% active | DTT-dependent redox cycling H2O2, phenol red/HRP absorbance; 100% = 100 µM peroxide control, 0% = buffer;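 active means activation of at least 50% relative to the plate's high and low controls in the primary single-dose screen; inactive means activation below 50%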;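 further: compound incubated with DTT at 0.8 mM final as the reducing agent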
MPTP block: mitochondrial permeability transition pore inhibitors, primary screen, biochemical, isolated mouse mitochondria, absorbance; Ca2+ swelling absorbance, 30 min; inhibition, % at 10 µM; 360,000 tested, 1.4% active; AID 602449, 2012;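 active means inhibition of 50% or more, scaled per plate between neutral and stimulator controls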
MPTP counter: fluorescence retest of MPTP screen hits in isolated mitochondria, single concentration | shares compounds with MPTP block | membrane potential, Rhodamine 123 fluorescence | inhibition, % at 10 µM | 5,000 tested, 78% active | AID 624504, 2012; in the data active means inhibition above about 22%
MPTP swell DR: mitochondrial permeability transition pore inhibitors, dose response, biochemical, absorbance, uHTS hits. shares compounds with MPTP block. isolated mitochondria swelling. IC50, µM. 780 tested, 58% active. AID 651561, 2012; in the data active means IC50 below about 20 µM
MPTP cs DR: fluorescent counter-screen in isolated mitochondria, dose response, counter-screen for MPTP inhibitor project, biochemical, fluorescence, uHTS hits; IC50, µM; 780 tested, 49% active; AID 651564, 2012; shares compounds with MPTP block; isolated mitochondria counterscreen, fluorescence read-out; in the data active means IC50 below about 80 µM
Large screens that a line does not name were inactive (follow-up assays come after a bar, where shown); ! = a repeat was not active.

Cc1ccc(CN(C)C(=O)CSc2nnc3n2CCCCC3)c(C)c1	none (no result: T cruzi repl, L major viab, Hep lipid drop, DTT redox prof)
Cc1occc1-c1nnc(SCC(=O)NCc2ccco2)n1CC(C)C	MPTP block 63 (no result: Hep lipid drop) | MPTP counter inactive | MPTP swell DR inactive | MPTP cs DR inactive
N#CCCN(C(=O)CN1CCN(S(=O)(=O)c2ccc(Cl)s2)CC1)c1ccc(F)cc1	none (no result: T cruzi repl, L major viab, Hep lipid drop, DTT redox prof)
CC1(c2ccccc2Cl)NC(=O)N(CC(=O)NCc2ccc3c(c2)OCO3)C1=O (stereo not drawn)	none (no result: L major viab, DTT redox prof)
O=C(NCCCSc1ccccc1)c1cc(Br)ccc1O	MPTP block 75 (no result: L major viab, DTT redox prof) | MPTP counter 86
CCN1/C(=C/C=C/C=C/C=C/c2sc3ccccc3[n+]2CC)Sc2ccccc21	none (no result: L major viab, DTT redox prof)
CN1CCN(C(=O)c2ccc3c(=O)n(Cc4ccc(Cl)cc4)c(=S)[nH]c3c2)CC1	MPTP block 93 (no result: Hep lipid drop) | MPTP counter inactive | MPTP swell DR 18 | MPTP cs DR inactive
N=c1n(CCO)c2ccccc2n1Cc1ccc(Cl)cc1	MPTP block 89 (no result: Hep lipid drop) | MPTP counter inactive | MPTP swell DR 13 | MPTP cs DR 48
Cc1cc(C(=O)CSc2nc3ccc(Cl)cc3[nH]2)c(C)n1Cc1ccco1	MPTP block 51 (no result: L major viab, Hep lipid drop, DTT redox prof) | MPTP counter 53
Cc1ccc(OCC(=O)OCC(=O)c2cccc([N+](=O)[O-])c2)cc1C	none (no result: L major viab, DTT redox prof)
CN1CCN(c2ccc(S(=O)(=O)N3CCOCC3)cc2NC(=O)COc2ccc(C#N)cc2)CC1	none (no result: T cruzi repl, L major viab, Hep lipid drop, DTT redox prof)
COc1ccc(NC(=O)CN2CCCC2)cc1	none (no result: L major viab, DTT redox prof)
CN(C)S(=O)(=O)c1cccc(CSCc2cccc(S(=O)(=O)N(C)C)c2)c1	MPTP block 79 (no result: L major viab, DTT redox prof) | MPTP counter 88
COc1ccccc1NC(=O)c1ccc(NC(=O)c2ccco2)cc1	none (no result: L major viab, DTT redox prof)
CC(C)(C)C(=O)COC(=O)c1cccc(NC(=O)c2ccco2)c1	none (no result: Hep lipid drop)
Cc1ccc2c(c1)N(CC(=O)N1CCCC1)C(=O)c1cccnc1O2	none (no result: L major viab, DTT redox prof)
c1ccc(OCCCCN2CCCCC2)cc1	none (no result: L major viab, Hep lipid drop, DTT redox prof)
COc1ccc(CNc2oc(-c3cccc4ccccc34)nc2C#N)cc1	none
CCCNC(=O)c1ccc2nc(-c3ccccc3)c(-c3ccccc3)nc2c1	none
CC(C)(C)NC(=O)COc1ccc(CNCc2ccccn2)cc1	none
CCOC(=O)c1c(C)[nH]c(C(=O)N2CCN(c3ccc(OC)cc3)CC2)c1C	none
COCCNc1nc2nonc2nc1NC(C)c1ccccc1Cl (stereo not drawn)	MPTP block 75 | MPTP counter 96
Cc1ccc(C(=O)NNC(=S)NC(=O)c2ccc(Cl)cc2)cc1	L major viab 64, MPTP block 91 (no result: Hep lipid drop) | MPTP counter inactive
Cc1cccc(Cn2nc(C(C)(C)C)cc2C(=O)Nc2ccc(F)cc2)c1	MPTP block 83 (no result: L major viab, DTT redox prof) | MPTP counter 87
Cc1c(C(=O)N/N=C/c2ccccc2)[nH]c2ccc(Cl)cc12	MPTP block 87 | MPTP counter 89
O=C(CSc1nnc(C2CC2)n1Cc1ccco1)NCC(F)(F)F	none
CCOC(=O)[C@]12CCCC=C1N(CCc1ccc(OC)c(OC)c1)C(=O)[C@H](CC(=O)NCc1ccc(C)o1)C2	none (no result: T cruzi repl, L major viab, Hep lipid drop, DTT redox prof)
CCN(CC)S(=O)(=O)c1cccc(NC(=O)CCSc2ccc(Cl)cc2)c1	MPTP block 76 | MPTP counter 85
O=C(Cc1ccccc1F)Nc1cc(S(=O)(=O)N2CCCC2)ccc1Cl	none (no result: T cruzi repl, L major viab, Hep lipid drop, DTT redox prof)
CN(C)S(=O)(=O)c1cccc(NC(=S)NNC(=O)c2cc3ccccc3cc2O)c1	MPTP block 52 (no result: T cruzi repl, L major viab, Hep lipid drop, DTT redox prof) | MPTP counter 48
COc1ccc(-c2ccc3c(c2)c(Sc2ccccc2)c(-c2ccccc2)n3C)cc1	none (no result: T cruzi repl, L major viab, Hep lipid drop, DTT redox prof)
CCOc1ccc(C(=O)Nc2sc3c(c2C(=O)OC)CC(C)(C)NC3(C)C)cc1	L major viab 94, MPTP block 85 | MPTP counter inactive | MPTP swell DR 20 | MPTP cs DR inactive
CN1CCN(CC#CCn2c3ccccc3c3ccccc32)CC1	MPTP block 86 | MPTP counter inactive | MPTP swell DR inactive | MPTP cs DR inactive
Cc1ccc(NS(=O)(=O)c2ccc3c(c2)C(=O)c2ccccc2C3=O)c(C)c1	MPTP block 82 (no result: T cruzi repl) | MPTP counter 72
CCc1cc(Cl)c(OC)c(C(=O)NC[C@@H]2CCCN2CC)c1O	MPTP block 78! (no result: L major viab, Hep lipid drop, DTT redox prof) | MPTP counter inactive | MPTP swell DR 9 | MPTP cs DR inactive
Cn1cc(CNC(=O)C2CCCCC2)cn1	none
NC(=S)n1[nH]c(-c2ccc([N+](=O)[O-])cc2)c(N=Nc2ccc(Cl)cc2)c1=O	L major viab 97.2, MPTP block 105.8 (no result: T cruzi repl) | MPTP counter 93.0
CCN(c1ccccc1)S(=O)(=O)c1cc(NC(=O)Nc2ccccc2C#N)ccc1Cl	MPTP block 96 | MPTP counter 95
O=C(NC(O)C(=O)c1ccc(F)cc1)c1ccc(F)cc1 (stereo not drawn)	none (no result: L major viab, DTT redox prof)
COc1ccccc1N=c1scc(-c2ccc3c(c2)NC(=O)CO3)n1CC1CCCO1 (stereo not drawn)	MPTP block 64 | MPTP counter inactive | MPTP swell DR inactive | MPTP cs DR 41
CC1CC(C)(C)N2C(=O)C3(Nc4ccccc4S3)c3cccc1c32 (stereo not drawn)	none
COc1ccc(N=Nc2cc(C)ccc2O)cc1	none (no result: L major viab, DTT redox prof)
CCC1=NN(C(=O)c2ccc(Br)cc2)C(O)(c2ccccc2)C1 (stereo not drawn)	MPTP block 61 | MPTP counter 75
CN(NC(=S)Nc1ccc(OC(F)F)cc1)C(=S)Nc1ccc(OC(F)F)cc1	MPTP block 84 | MPTP counter 93
Cc1ccc(S(=O)(=O)Nc2ccc(NC(=O)Nc3cccc(C(F)(F)F)c3)cc2)cc1	L major viab 70, MPTP block 98 | MPTP counter 61
O=C(Nc1ccncc1)Nc1ccc(Cl)cc1	MPTP block 55 (no result: L major viab, DTT redox prof) | MPTP counter 98
CN1CCN(/N=C/c2ccc(N(c3ccccc3)c3ccccc3)cc2)CC1	MPTP block 81 | MPTP counter inactive

High-throughput results (PubChem BioAssay)
